# Hits are enriched below; roughly 1.5% of the tested compounds scored in any of these assays.
# VLA-4 inh: inhibition in human VLA-4 binding assay, primary screen, VLA-4 allosteric modulator project, MLPCN library, flow cytometry, VLA-4 expressing cells; Integrin alpha-4 (Homo sapiens), P13612; ligand binding flow cytometry; inhibition, % (about 7 µM as worked out from the volumes in the protocol); 0.2% of 330,000 active; in the data active = inhibition above about 50%
# Platelet DG rel: inhibitors of platelet dense granule secretion, primary screen, cell-based, MLPCN, human platelets. human platelet-rich plasma, SFLLRN dense granule ATP release, luminescence. inhibition, %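 (compounds screened at 7.5 µM in platelet-rich plasma)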. 0.22% of 300,000 active. AID 1663, 2009;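 active = mean replicate score, as percent of positive control, at or above 50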
# Myeloid diff 2: induction of myeloid progenitor differentiation, primary screen, cell-based, flow cytometry, MLPCN library; AID 624256, 2012; 1% of 360,000 active; calls only at 10 µM; ER-HoxA9 myeloid progenitors, lysozyme-GFP differentiation;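 active = normalized GFP-positive differentiation at or above the plate's own cutoff, the solvent-only control mean plus 3 SD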;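 also: cells exposed to compound for four days before flow analysis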
# SENP1 inh: human SENP1 catalytic domain inhibitors, primary screen, biochemical, FRET, uHTS | Sentrin-specific protease 1 (Homo sapiens), Q9P0U3 | recombinant SENP1 catalytic domain, CyPet-SUMO1-YPet FRET cleavage | inhibition, % at 10 µM | 0.21% of 360,000 active;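 active = inhibition at least 30% at 10 µM, raw YFP signal under a set limit, fluorescence ratio 0.5 to 1.5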;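 also: 0% = enzyme with DMSO and 100% = no enzyme wells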
#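 Test system: recombinant human SENP1 catalytic domain, His6-tagged / Medium: pH 8 Tris buffer with EDTA, NaCl, BME, BSA, NP40, catalase / Also added: SUMO1 FRET substrate flanked by Cypet and Ypet, 25 nM / Times: 50 min reaction at room temperature / Signal: FRET, CFP and YFP emission / Control set: no-enzyme low control and enzyme-plus-DMSO high control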
# Myeloid diff: inducers of myeloid progenitor differentiation, confirmation, cell-based, GFP/Mac1 flow cytometry, cherry pick 01; shares compounds with Myeloid diff 2; ER-HoxA9 myeloid progenitors, GFP/Mac1 double-positive flow; calls only; 2% of 2,300 active; AID 651706, 2012;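 active = share of green or green-and-red cells above 9 and 9% in run 1 or 4 and 3% in run 2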
# GFP autofluor: flagged as fluorescent in myeloid differentiation counter-screen. shares compounds with Myeloid diff 2. ER-HoxA9 myeloid progenitors, no estrogen, GFP autofluorescence flow cytometry; vehicle wells 0%, positive control 100%. fluorescence response, % (no concentration beside the values). 7.4% of 2,300 active. AID 651707;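 active = over 5% cells positive for green fluorescent reporter, or over 2% positive for both it and APC stain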;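 also: range taken on the double positive population between DMSO and positive control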
# * marks the source's active call; other numbers are inactive results; i = inactive; ? = inconclusive; . = not tested or not shown; + = active, no number.
SMILES,VLA-4 inh,Platelet DG rel,Myeloid diff 2,SENP1 inh,Myeloid diff,GFP autofluor
CC(C)C1C(=O)N(Cc2cn(CCC3OCCCO3)nn2)CCS(=O)(=O)N1Cc1ccc(-c2cccc(CO)c2)cc1 (stereo not given),.,.,i,2,i,1
O=S(=O)(N/N=C\C=C\c1ccccc1)c1ccc(Cl)cc1,6,7,i,1,i,0
Nc1nc2ccccc2cc1C(=O)NCCCCc1ccccc1,.,.,i,-19,i,0
CCOC(=O)C1(Cc2ccccc2C(F)(F)F)CCN(C2CCN(C(C)C)CC2)CC1,9,13,i,-11,.,.
C=CCC[C@@H](CCCCC)OC(=O)/C=C/[C@H](O)[C@@H](O)C[C@H](O)CC=C,.,.,+,-1,i,0
COc1ccc(-n2nnnc2C(c2ccnc3ccccc23)N2CCN(C/C=C/c3ccccc3)CC2)cc1 (stereo not given),.,.,+,-5,i,1
CCS(=O)(=O)c1nc(S(=O)(=O)c2ccc(Cl)cc2)c(N2CCC3(CC2)OCCO3)s1,6,1,i,0,+,0
CC(=O)Nc1cc(-c2ccccc2)cn2c(-c3ccc(F)c(Cl)c3)cnc12,.,.,i,-9,.,.
COC(=O)c1ccccc1NN=Nc1ccccc1[N+](=O)[O-],.,.,i,1,.,.
CC[n+]1c(/C=C/N(C)c2ccccc2)oc2ccccc21,i,-1,?,2,.,.
Cc1cccc(N2CCN(S(=O)(=O)c3c(C)[nH]c(=O)[nH]c3=O)CC2)c1C,12,3,i,1,i,0
CC(C)(C)c1ccc(S(=O)(=O)NCCc2ccncc2)cc1,-7,3,i,2,.,.
COC(=O)c1cc(S(=O)(=O)N2CCOCC2)ccc1Sc1ccccc1N,-4,-2,i,-2,i,0
Cc1csc(SCC(=O)Nc2sc3c(c2C#N)CCC3)n1,-1,3,i,-6,i,1
CCOc1cc(C(=S)N2CCOCC2)ccc1OC(=O)/C=C/c1ccc(OC)c(OC)c1,7,-4,i,6,i,0
COCCN(C(=O)COC(=O)Cc1ccc(Cl)cc1Cl)c1c(N)n(Cc2ccccc2)c(=O)[nH]c1=O,-4,1,i,-1,.,.
COc1ccc(NC(C)(C)c2nnnn2-c2c(C)cccc2C)cc1,-1,4,i,0,i,0
O=C(c1ccc2nc[nH]c2c1)N1CCN(c2cccc(C(F)(F)F)c2)CC1,-1,4,i,-3,.,.
O=C(O)c1ccc(/C=C2\SC(=S)N(NC(=O)c3ccccc3[N+](=O)[O-])C2=O)cc1,20,1,i,5,.,.
CC1=Nc2ccc3ccccc3c2C1(C)C,-203,-3,+,-28,i,0
CC1(C)CC(=O)C=C(Nc2ccc(C(=O)O)c(O)c2)C1,-5,4,i,-92,.,.
Cc1cc(/C=C(\C#N)C(=O)O)c(C)n1CCC(C)C,6,2,i,-5,.,.
CCN(CC)c1ncc(C#N)c(N)n1,12,21,i,1,.,.
O=C(N/N=C/CCc1ccccc1)c1ccc(CN2c3cccc4cccc(c34)S2(=O)=O)cc1,9,2,i,-2,i,0
COc1ccc(CN2CCC(n3nccc3NC(=O)CCc3ccccc3)CC2)c(C)c1C,.,-4,?,0,.,.
